Experiments:
Type in all cases: functional
[1] = test system: MOLT-4; experiment: Growth inhibition of human MOLT4 cells incubated for 48 hrs by sulforhodamine B assay; settings: MOLT-4, 48 h
Summary of the method: (§1)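 NCI-60 five-dose screen at 0.01, 0.1, 1, 10 and 100 µM, 48 h incubation, sulforhodamine B end point. GI50 (50% decrease in net growth), TGI (total growth inhibition) and LC50 (net 50% loss of initial cells) taken from log concentration versus % growth inhibition curves.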

[2] = test system: A549; experiment: Growth inhibition of human A549/ATCC cells incubated for 48 hrs by sulforhodamine B assay; settings: A549, 48 h; summary of the method: as §1
[3] = test system: HOP-62; experiment: Growth inhibition of human HOP62 cells incubated for 48 hrs by sulforhodamine B assay; settings: HOP-62, 48 h; summary of the method: as §1
[4] = test system: HOP-92; experiment: Growth inhibition of human HOP92 cells incubated for 48 hrs by sulforhodamine B assay; settings: HOP-92, 48 h; summary of the method: as §1
[5] = test system: NCI-H226; experiment: Growth inhibition of human NCI-H226 cells incubated for 48 hrs by sulforhodamine B assay; settings: NCI-H226, 48 h; summary of the method: as §1
[6] = test system: NCI-H23; experiment: Growth inhibition of human NCI-H23 cells incubated for 48 hrs by sulforhodamine B assay; settings: NCI-H23, 48 h; summary of the method: as §1
[7] = test system: NCI-H322M; experiment: Growth inhibition of human NCI-H322M cells incubated for 48 hrs by sulforhodamine B assay; summary of the method: as §1
[8] = test system: NCI-H460; experiment: Growth inhibition of human NCI-H460 cells incubated for 48 hrs by sulforhodamine B assay; settings: NCI-H460, 48 h; summary of the method: as §1
[9] = test system: NCI-H522; experiment: Growth inhibition of human NCI-H522 cells incubated for 48 hrs by sulforhodamine B assay; settings: NCI-H522, 48 h; summary of the method: as §1
[10] = test system: COLO 205; experiment: Growth inhibition of human COLO205 cells incubated for 48 hrs by sulforhodamine B assay; settings: COLO 205, 48 h; summary of the method: as §1
[11] = test system: HT-29; experiment: Growth inhibition of human HT-29 cells incubated for 48 hrs by sulforhodamine B assay; settings: HT-29, 48 h; summary of the method: as §1
[12] = test system: SF-268; experiment: Growth inhibition of human SF268 cells incubated for 48 hrs by sulforhodamine B assay; settings: SF-268, 48 h
Summary of the method: (§2)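 NCI 60 human tumour cell line panel, five-dose study at 0.01, 0.1, 1, 10 and 100 µM, 48 h incubation. Sulforhodamine B protein-binding dye end point. GI50 (50% decrease in net cell growth), TGI (total growth inhibition) and LC50 (net 50% loss of initial cells) read from log concentration versus % growth inhibition curves.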

[13] = test system: U-251; experiment: Growth inhibition of human U251 cells incubated for 48 hrs by sulforhodamine B assay; settings: U-251, 48 h; summary of the method: as §2
[14] = test system: SK-MEL-28; experiment: Growth inhibition of human SK-MEL-28 cells incubated for 48 hrs by sulforhodamine B assay; settings: SK-MEL-28, 48 h; summary of the method: as §2
[15] = test system: UACC-257; experiment: Growth inhibition of human UACC257 cells incubated for 48 hrs by sulforhodamine B assay; settings: UACC-257, 48 h; summary of the method: as §2
[16] = test system: IGROV-1; experiment: Growth inhibition of human IGROV1 cells incubated for 48 hrs by sulforhodamine B assay; settings: IGROV-1, 48 h; summary of the method: as §1
[17] = test system: OVCAR-3; experiment: Growth inhibition of human OVCAR3 cells incubated for 48 hrs by sulforhodamine B assay; settings: OVCAR-3, 48 h; summary of the method: as §1
[18] = test system: OVCAR-4; experiment: Growth inhibition of human OVCAR4 cells incubated for 48 hrs by sulforhodamine B assay; settings: OVCAR-4, 48 h; summary of the method: as §1
[19] = test system: OVCAR-5; experiment: Growth inhibition of human OVCAR5 cells incubated for 48 hrs by sulforhodamine B assay; settings: OVCAR-5, 48 h; summary of the method: as §1
[20] = test system: NCI/ADR-RES; experiment: Growth inhibition of human NCI/ADR-RES cells incubated for 48 hrs by sulforhodamine B assay; summary of the method: as §1
[21] = test system: SK-OV-3; experiment: Growth inhibition of human SKOV3 cells incubated for 48 hrs by sulforhodamine B assay; settings: SK-OV-3, 48 h; summary of the method: as §2
[22] = test system: 786-0; experiment: Growth inhibition of human 786-0 cells incubated for 48 hrs by sulforhodamine B assay; settings: 786-0, 48 h; summary of the method: as §1
[23] = test system: TK-10; experiment: Growth inhibition of human TK10 cells incubated for 48 hrs by sulforhodamine B assay; settings: TK-10, 48 h; summary of the method: as §2
[24] = test system: UO-31; experiment: Growth inhibition of human UO31 cells incubated for 48 hrs by sulforhodamine B assay; settings: UO-31, 48 h; summary of the method: as §2
[25] = test system: Hs-578T; experiment: Growth inhibition of human Hs 578T cells incubated for 48 hrs by sulforhodamine B assay; summary of the method: as §1
[26] = test system: MDA-MB-468; experiment: Growth inhibition of human MDA-MB-468 cells incubated for 48 hrs by sulforhodamine B assay; settings: MDA-MB-468, 48 h; summary of the method: as §1
[27] = test system: HOP-92; experiment: Anticancer activity against human HOP92 cells assessed as cell growth at 10 uM after 48 hrs by sulforhodamine B assay relative to control; settings: HOP-92, 48 h, read-out: Activity
Summary of the method: (§3)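 Single-dose NCI-60 panel screen: compound added at 10 µM and the culture incubated 48 h. The end point was read by protein staining with sulforhodamine B. The value is percent growth of treated cells relative to untreated control cells, reported as a mean graph across the panel.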

[28] = test system: SNB-19; experiment: Anticancer activity against human SNB19 cells assessed as cell growth at 10 uM after 48 hrs by sulforhodamine B assay relative to control; settings: SNB-19, 48 h, read-out: Activity; summary of the method: as §3
[29] = read-out: LC50 (the source's name)

C=C1CC[C@@H]2[C@](C)(COC(C)=O)[C@H](OC(C)=O)CC[C@@]2(C)[C@H]1CC(Nc1ccc(S(=O)(=O)Nc2ncccn2)cc1)C1=CCOC1=O (some centres not stated)
GI50 [1]: 2.27 µM | TGI [1]: 8.37 µM | CC50 [1, 29]: > 100 µM | GI50 [2]: 3.18 µM | TGI [2]: 9.98 µM | CC50 [2, 29]: 34.6 µM | GI50 [3]: 3.02 µM | TGI [3]: 6.44 µM | CC50 [3, 29]: 21.5 µM | GI50 [4]: 3.1 µM | TGI [4]: 8.85 µM | CC50 [4, 29]: 31.1 µM | GI50 [5]: 1.63 µM | TGI [5]: 3.57 µM | GI50 [6]: 2.11 µM | TGI [6]: 5.38 µM | CC50 [6, 29]: 26.7 µM | GI50 [7]: 3.12 µM | TGI [7]: 11.1 µM | CC50 [7, 29]: 35.6 µM | GI50 [8]: 1.98 µM | TGI [8]: 4.06 µM | CC50 [8, 29]: 8.32 µM | GI50 [9]: 0.49 µM | TGI [9]: 2.07 µM | CC50 [9, 29]: 6.45 µM | GI50 [10]: 1.78 µM | TGI [10]: 3.8 µM | CC50 [10, 29]: 8.11 µM | GI50 [11]: 1.03 µM | TGI [11]: 2.79 µM | GI50 [12]: 1.93 µM | TGI [12]: 4.16 µM | CC50 [12, 29]: 8.97 µM | GI50 [13]: 1.74 µM | TGI [13]: 3.28 µM | CC50 [13, 29]: 6.17 µM | GI50 [14]: 1.69 µM | LC50 (50% net cell kill) [14]: 6.2 µM | TGI [14]: 3.24 µM | GI50 [15]: 2.34 µM | TGI [15]: 6.07 µM | CC50 [15, 29]: 21.9 µM | GI50 [16]: 2.04 µM | TGI [16]: 4.41 µM | CC50 [16, 29]: 9.53 µM | GI50 [17]: 1.21 µM | TGI [17]: 2.54 µM | CC50 [17, 29]: 5.31 µM | GI50 [18]: 1.85 µM | LC50 [18]: 19.3 µM | TGI [18]: 5.26 µM | GI50 [19]: 1.98 µM | LC50 (concentration causing net 50% loss of initial cells) [19]: 7.47 µM | TGI [19]: 3.85 µM | GI50 [20]: 1.83 µM | LC50 (concentration giving net 50% loss of initial cells) [20]: > 100 µM | TGI [20]: 5.28 µM | GI50 [21]: 6.27 µM | TGI [21]: 18.3 µM | CC50 [21, 29]: 42.8 µM | GI50 [22]: 1.77 µM | LC50 (concentration giving net 50% loss of initial cells) [22]: 6.51 µM | TGI [22]: 3.39 µM | GI50 [23]: 2.77 µM | TGI [23]: 6.03 µM | CC50 [23, 29]: 18.3 µM | GI50 [24]: 1.51 µM | LC50 (concentration giving net 50% loss of initial cells) [24]: 5.85 µM | TGI [24]: 2.97 µM | GI50 [25]: 3.54 µM | LC50 [25]: > 100 µM | TGI [25]: 24.4 µM | GI50 [26]: 1.33 µM | TGI [26]: 3.57 µM | growth at 10 µM [27]: 56.3% | growth at 10 µM [28]: 36.7%

Source: ChEMBL document CHEMBL4033712, “Synthesis and biological evaluation of new C-12(α/β)-(N-) sulfamoyl-phenylamino-14-deoxy-andrographolide derivatives as potent anti-cancer agents” (Bioorg Med Chem Lett, 2017)
